Reference: ChEMBL document CHEMBL4371016, “Proline- and Arginine-Rich Peptides as Flexible Allosteric Modulators of Human Proteasome Activity” (J Med Chem, 2019)
Blank lines part the entries; values can stand above or below the compound they belong to. Calls of active or inactive are those of the source. No cut-off for these calls is given here. Residues, ends and D or L forms follow the SMILES beside them.

Tests used:
[1] = target: T1, 20S proteasome (Homo sapiens) (UniProt P49721+P20618+P28074+P28062+P28065+P28072+P25786+P25787+P25788+P25789+P28066+P60900+O14818+Q8TAA3+P40306+A5LHX3+P49720+P28070+Q99436); assay: Effect on alpha-face conformations of latent human erythrocytes 20S proteasome assessed as open state conformation at 1 uM by atomic force microscopic method (reference value: 7%)
[2] = target: T2, Proteasome Macropain subunit MB1 (Homo sapiens) (UniProt P28074); assay: Positive allosteric modulation of latent human erythrocytes 20S proteasome chymotrypsin like activity at 25 uM using LFP as substrate measured every 2 mins up to 60 mins by fluorescence assay relative to control
T2 sequence (whole entry): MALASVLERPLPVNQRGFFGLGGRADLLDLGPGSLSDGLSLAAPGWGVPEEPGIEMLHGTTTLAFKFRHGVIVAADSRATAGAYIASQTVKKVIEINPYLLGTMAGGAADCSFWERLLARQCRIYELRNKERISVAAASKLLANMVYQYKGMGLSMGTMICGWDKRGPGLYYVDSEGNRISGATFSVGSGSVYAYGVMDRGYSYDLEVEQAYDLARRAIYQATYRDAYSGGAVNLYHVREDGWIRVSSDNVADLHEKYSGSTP

[3] = target: T2, Proteasome Macropain subunit MB1 (Homo sapiens); assay: Positive allosteric modulation of latent human erythrocytes 20S proteasome chymotrypsin like activity using LFP as substrate measured every 2 mins up to 60 mins by fluorescence assay
[4] = target: T3, Proteasome component C5 (Homo sapiens) (UniProt P20618); assay: Positive allosteric modulation of latent human erythrocytes 20S proteasome caspase like activity at 10 uM measured every 1 min up to 60 mins by fluorescence assay relative to control
T3 sequence (whole entry): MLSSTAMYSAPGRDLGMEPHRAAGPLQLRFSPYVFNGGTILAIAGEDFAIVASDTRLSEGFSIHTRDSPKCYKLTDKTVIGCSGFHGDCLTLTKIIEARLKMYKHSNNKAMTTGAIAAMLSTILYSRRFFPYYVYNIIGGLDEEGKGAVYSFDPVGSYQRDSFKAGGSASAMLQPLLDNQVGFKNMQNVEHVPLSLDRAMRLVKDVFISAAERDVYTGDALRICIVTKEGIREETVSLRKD

[5] = target: T2, Proteasome Macropain subunit MB1 (Homo sapiens); assay: Stimulation of 20S proteasome chymotrypsin like activity in human primary fibroblasts preincubated for 24 hrs followed by Suc-LLVY-AMC substrate addition and measured at 2 mins interval up to 60 mins by fluorescence assay
Procedure, shortened: (§1)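 Fibroblasts (GM04390, 3% O2, 37 °C) exposed to 0.1–20 μM peptide or DMSO for 24 h after Optimem switch. Cells scraped, lysed in 50 mM Tris/HCl pH 7.4, 5 mM MgCl2, 1 mM DTT by mechanical lysis and freeze fractionation. Bradford-normalised lysate (1 μg in 100 μL) incubated with 50 μM Suc-LLVY-AMC; fluorescence ex 370/em 460 nm.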

[6] = target: T1, 20S proteasome (Homo sapiens); assay: Effect on alpha-face conformations of latent human erythrocytes 20S proteasome assessed as intermediate state conformation at 1 uM by atomic force microscopic method (reference value: 22%)
[7] = target: T1, 20S proteasome (Homo sapiens); assay: Positive allosteric modulation of SDS-activated human erythrocytes 20S proteasome assessed as increase in yeast enolase degradation at 10 uM after 4 hr by SDS-PAGE analysis
[8] = target: T2, Proteasome Macropain subunit MB1 (Homo sapiens); assay: Positive allosteric modulation of latent human erythrocytes 20S proteasome chymotrypsin like activity at 25 uM using Suc-LLVY-AMC as substrate measured every 2 mins up to 60 mins by fluorescence assay relative to control
[9] = target: T2, Proteasome Macropain subunit MB1 (Homo sapiens); assay: Negative allosteric modulation of 10 uM Rpt5-activated human erythrocytes 20S proteasome chymotrypsin like activity up to 10 uM using Suc-LLVY-AMC as substrate measured every 1 min up to 60 mins by fluorescence assay
[10] = target: T1, 20S proteasome (Homo sapiens); assay: Positive allosteric modulation of SDS-activated human erythrocytes 20S proteasome assessed as increase in yeast enolase degradation at 1 uM after 4 hr by SDS-PAGE analysis relative to control
[11] = target: T2, Proteasome Macropain subunit MB1 (Homo sapiens); assay: Positive allosteric modulation of 1 uM Rpt5-activated human erythrocytes 20S proteasome chymotrypsin like activity up to 10 uM using Suc-LLVY-AMC as substrate measured every 1 min up to 60 mins by fluorescence assay
[12] = target: T2, Proteasome Macropain subunit MB1 (Homo sapiens); assay: Negative allosteric modulation of SDS-activated human erythrocytes 20S proteasome chymotrypsin like activity up to 10 uM using LFP as substrate measured every 2 mins up to 60 mins by fluorescence assay
[13] = target: T1, 20S proteasome (Homo sapiens); assay: Positive allosteric modulation of SDS-activated human erythrocytes 20S proteasome assessed as increase in human alpha-synuclein degradation at 10 uM after 1 hr by SDS-PAGE analysis
[14] = target: T2, Proteasome Macropain subunit MB1 (Homo sapiens); assay: Stimulation of 20S proteasome chymotrypsin like activity in human primary fibroblasts at 10 uM preincubated for 24 hrs followed by Suc-LLVY-AMC substrate addition and measured at 2 mins interval up to 60 mins by fluorescence assay relative to control; procedure, shortened: as §1
[15] = target: Proteasome subunit beta type-6 (Homo sapiens) (UniProt P28072); assay: Positive allosteric modulation of latent human erythrocytes 20S proteasome caspase like activity at 10 uM using Z-LLE-AMC as substrate measured every 1 min up to 60 mins by fluorescence assay relative to control
Sequence of Proteasome subunit beta type-6 (Homo sapiens) (P28072 whole entry, looked up): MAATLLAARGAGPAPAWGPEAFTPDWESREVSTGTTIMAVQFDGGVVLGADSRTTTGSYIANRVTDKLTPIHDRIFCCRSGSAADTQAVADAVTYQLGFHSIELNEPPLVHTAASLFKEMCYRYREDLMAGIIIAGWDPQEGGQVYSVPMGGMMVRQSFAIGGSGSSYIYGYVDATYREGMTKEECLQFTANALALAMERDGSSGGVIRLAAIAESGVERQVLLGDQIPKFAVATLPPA

[16] = target: T1, 20S proteasome (Homo sapiens); assay: Negative allosteric modulation of SDS-activated human erythrocytes 20S proteasome assessed as reduction in human alpha-synuclein degradation at 1 uM after 1 hr by SDS-PAGE analysis
Procedure, shortened: (§2)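 Human α-synuclein or yeast enolase digested by human 20S activated with 0.01% SDS (20S:substrate 1:100 pmol α-syn, 1:10 pmol enolase) in 20 mM HEPES pH 7.4 at 37 °C for 1 h (α-syn) or 4 h (enolase). DMSO at or below 0.05%. SDS–PAGE (12% or 10%) with Coomassie staining; remaining substrate densitometry as percent of control; at least three experiments, mean ± SEM.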

[17] = target: T1, 20S proteasome (Homo sapiens); assay: Negative allosteric modulation of SDS-activated human erythrocytes 20S proteasome assessed as reduction in yeast enolase degradation at 10 uM after 4 hr by SDS-PAGE analysis
[18] = target: T3, Proteasome component C5 (Homo sapiens); assay: Negative allosteric modulation of SDS-activated human erythrocytes 20S proteasome caspase like activity at lower concentration using Z-LLE-AMC as substrate measured every 2 mins up to 60 mins by fluorescence assay
[19] = target: T1, 20S proteasome (Homo sapiens); assay: Effect on alpha-face conformations of latent human erythrocytes 20S proteasome assessed as closed state conformation at 1 uM by atomic force microscopic method (reference value: 70%)
[20] = target: T1, 20S proteasome (Homo sapiens); assay: Negative allosteric modulation of SDS-activated human erythrocytes 20S proteasome assessed as reduction in human alpha-synuclein degradation at 10 uM after 1 hr by SDS-PAGE analysis; procedure, shortened: as §2
[21] = target: T1, 20S proteasome (Homo sapiens); assay: Negative allosteric modulation of SDS-activated human erythrocytes 20S proteasome assessed as reduction in yeast enolase degradation at 1 uM after 4 hr by SDS-PAGE analysis
[22] = target: T1, 20S proteasome (Homo sapiens); assay: Effect on alpha-face conformations of latent human erythrocytes 20S proteasome assessed as closed state conformation at 10 uM by atomic force microscopic method (reference value: 70%)
[23] = target: T1, 20S proteasome (Homo sapiens); assay: Effect on alpha-face conformations of latent human erythrocytes 20S proteasome assessed as open state conformation at 10 uM by atomic force microscopic method (reference value: 7%)
[24] = target: T2, Proteasome Macropain subunit MB1 (Homo sapiens); assay: Negative allosteric modulation of SDS-activated human erythrocytes 20S proteasome chymotrypsin like activity using Suc-LLVY-AMC as substrate measured every 2 mins up to 60 mins by fluorescence assay
Procedure, shortened: (§3)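 1.4 nM CP (0.001 mg/mL) in 50 mM Tris-HCl pH 8.0, activated with 0.005% SDS where stated, otherwise latent. Suc-LLVY-AMC at 100 μM final. AMC fluorescence read every 2 min up to 60 min at 37 °C. Activity relative to DMSO-treated enzyme, from at least three independent replicates. Peptide stocks 10 mM in DMSO.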

[25] = target: Proteasome Macropain subunit (Homo sapiens) (UniProt P49721); assay: Negative allosteric modulation of SDS-activated human erythrocytes 20S proteasome trypsin like activity at 10 uM using Boc-LRR-AMC as substrate measured every 2 mins up to 60 mins by fluorescence assay
Sequence of Proteasome Macropain subunit (Homo sapiens) (P49721 whole entry): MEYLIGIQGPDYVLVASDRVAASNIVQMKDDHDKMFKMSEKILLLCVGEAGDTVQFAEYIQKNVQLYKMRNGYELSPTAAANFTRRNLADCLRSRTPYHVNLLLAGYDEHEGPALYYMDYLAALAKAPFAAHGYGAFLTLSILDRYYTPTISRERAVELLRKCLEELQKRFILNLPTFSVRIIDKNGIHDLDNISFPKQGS

[26] = target: T1, 20S proteasome (Homo sapiens); assay: Effect on alpha-face conformations of latent human erythrocytes 20S proteasome assessed as intermediate state conformation at 10 uM by atomic force microscopic method (reference value: 22%)
[27] = target: T2, Proteasome Macropain subunit MB1 (Homo sapiens); assay: Positive allosteric modulation of latent human erythrocytes 20S proteasome chymotrypsin like activity up to 10 uM using Suc-LLVY-AMC as substrate measured every 2 mins up to 60 mins by fluorescence assay; procedure, shortened: as §3
[28] = target: T2, Proteasome Macropain subunit MB1 (Homo sapiens); assay: Positive allosteric modulation of latent human erythrocytes 20S proteasome chymotrypsin like activity up to 10 uM using LFP as substrate measured every 2 mins up to 60 mins by fluorescence assay
[29] = target: T2, Proteasome Macropain subunit MB1 (Homo sapiens); assay: Positive allosteric modulation of latent human erythrocytes 20S proteasome chymotrypsin like activity up to 10 uM using LFP as substrate measured every 2 mins up to 60 mins by fluorescence assay

Activity [1]: 18%
fold change (FC) [2]: 14
Activity [3]: Dose-dependent effect
fold change (FC) [4]: 5 to 7
Activity [5]: Dose-dependent effect
Activity [6]: 36%
Activity [7]: Active
fold change (FC) [8]: < 7
Activity [9]: inactive
fold change (FC) [10]: > 2
fold change (FC) [11]: 2
Activity [12]: inactive
Activity [13]: Active
fold change (FC) [14]: 3
fold change (FC) [15]: 5 to 7
Activity [16]: inactive
Structure (SMILES): C[C@H](NC(=O)[C@H](Cc1ccc(O)cc1)NC(=O)[C@H](Cc1ccc(O)cc1)NC(=O)[C@@H]1CCCN1C(=O)[C@@H]1CCCN1C(=O)[C@@H]1CCCN1C(=O)[C@@H]1CCCN1C(=O)[C@H](CCCNC(=N)N)NC(=O)[C@H](CCCNC(=N)N)NC(=O)[C@@H](N)CCCNC(=N)N)C(=O)O (H-RRRPPPPYYA-OH)

Structure (SMILES): CC(C)C[C@H](NC(=O)[C@H](Cc1ccc(O)cc1)NC(=O)[C@@H]1CCCN1C(=O)[C@@H]1CCCN1C(=O)[C@H](CCCNC(=N)N)NC(=O)[C@@H]1CCCN1C(=O)[C@H](CCCNC(=N)N)NC(=O)[C@H](CCCNC(=N)N)NC(=O)[C@@H](N)CCCNC(=N)N)C(=O)N1CCC[C@H]1C(=O)N[C@@H](CCCNC(=N)N)C(=O)N[C@@H](Cc1c[nH]c2ccccc12)C(=O)NCC(=O)O (H-RRRPRPPYLPRWG-OH)
Activity [1]: < 3%
Activity [17]: Active
Activity [18]: Active
Activity [19]: 73%
Activity [20]: Active
Activity [21]: Active
Activity [22]: 57%
Activity [23]: 18%
Activity [24]: Dose-dependent effect
Activity [25]: Active
Activity [26]: 25%
Activity [27]: inactive
Activity [12]: Active
Activity [28]: inactive
Activity [29]: inactive
Activity [16]: Active
